High-throughput results as filed in PubChem.
M1 ag = M1 muscarinic receptor agonism; B-score at 10 µM; 64,000 tested, 3% active; AID 626; CHO-M1 cells, Fluo-4 calcium fluorescence, agonist mode; stronger effect = higher value;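 active means fluorescence rise, raw or as B-score row- and column-corrected plate score, outside the 99.7% band of its plate's samples, either direction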
M1 antagonist = M1 muscarinic receptor (rat) antagonism; B-score at 10 µM; P08482; AID 628; 64,000 tested, 3.4% active; CHO-M1 cells, Fluo-4 calcium, ACh EC80 antagonist mode; stronger effect = lower value;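 active means calcium fluorescence response, raw or row-and-column corrected B-score, differing from the plate sample mean either way at a set confidence level, mostly lower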
D1 mod = allosterically modulates the human D1 dopamine receptor. P21728. HEK293 D1, CRE-luciferase, dopamine EC30 potentiation; actives deviate in either direction. B-score at 10 µM. 58,000 tested, 5.9% active. AID 641;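 active means luminescence count or its row- and column-corrected plate score outside the 99.7% band of the plate's sample wells, on either side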
Target sequence (P21728 whole entry, looked up): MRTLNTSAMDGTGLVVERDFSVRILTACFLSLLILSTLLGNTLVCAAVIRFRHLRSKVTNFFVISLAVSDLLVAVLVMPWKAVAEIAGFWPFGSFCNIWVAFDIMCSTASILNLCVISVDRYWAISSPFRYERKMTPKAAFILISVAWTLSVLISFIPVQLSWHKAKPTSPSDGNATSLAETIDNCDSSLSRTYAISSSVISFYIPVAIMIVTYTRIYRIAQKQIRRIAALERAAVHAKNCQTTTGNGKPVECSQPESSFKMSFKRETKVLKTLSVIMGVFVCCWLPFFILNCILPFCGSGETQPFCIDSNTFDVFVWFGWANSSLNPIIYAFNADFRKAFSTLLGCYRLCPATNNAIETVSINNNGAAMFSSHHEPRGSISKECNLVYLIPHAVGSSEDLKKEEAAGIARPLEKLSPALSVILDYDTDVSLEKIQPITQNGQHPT
S1P3 agonist = activates the human S1P3 receptor; S1P3 NFAT-BLA reporter cells, agonism, FRET ratio; relative to 1 µM S1P, basal subtracted; activation, % at 4.5 µM; 60,000 tested, 0.1% active; AID 373;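 active means activation above the screen-wide mean plus 3 SD, cut at about 4.5% in these data, passing the limit was not always enough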
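Material: Human S1P3 NFAT-BLA reporter CHO cells | Incubation: Overnight plating, 4 h compound 37 °C, 2 h substrate RT | Signal: FRET β-lactamase substrate fluorescence, excitation 405 nm, 460/535 nm emission ratio, background-subtracted | Compound: 4.5 µM final, single dose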
S1P1 ag-PAM = activates or potentiates agonism at human S1P1 receptor; P21453; AID 449; activation, % at 9.5 µM; S1P1 CRE-bla cells, forskolin, beta-lactamase FRET, potentiator mode; S1P1 agonist co-added at EC20, 2 nM; 100% = saturating reference agonist, 0% = basal; 56,000 tested, 0.57% active;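 active means activation above a cutoff set at the mean activation of all tested compounds plus 3 SD, cut at about 54% in these data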;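 further: forskolin at 4 µM as EC80 and the EC20 agonist is SEW2871; 100% = SEW2871 at its EC100 plus forskolin at EC80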
M1 antag confirm = M1 muscarinic receptor (rat) antagonism, confirmed | shares compounds with M1 antagonist | 1,700 tested, 43% active | calcium response (max-min fluorescence) at 10 µM | CHO-M1 cells, Fluo-4 calcium, ACh EC80 antagonism; stronger effect = lower value;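 active means calcium response below the same-plate mean of wells given acetylcholine alone at its 80%-effect dose, minus 3 SD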;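 further: raw fluorescence intensity difference in arbitrary instrument units and not normalized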
mGluR4 antag = selectivity test for M1 antagonists: human mGluR4 receptor. shares compounds with M1 antagonist. CHO-mGluR4 calcium flux, Fluo-4 fluorescence, glutamate EC80; stronger effect = lower value. fluorescence response (max-min) at 10 µM. 1,700 tested, 0.9% active. AID 678;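 active means fluorescence response below the plate's average for near-maximal glutamate wells, less 3 SD of those wells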;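 further: raw unnormalized fluorescence span taken in the window right after glutamate addition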
Starred values were filed as active, the others as inactive; . = not tested or not shown. Only some compounds are listed: those with a hit (about 11% of all), similar ones and a draw of the others.

SMILES | M1 ag | M1 antagonist | D1 mod | S1P3 agonist | S1P1 ag-PAM | M1 antag confirm | mGluR4 antag
Cc1noc(C)c1CSc1ccccc1C(=O)Nc1nccs1 | 0.34 | 0.25 | 0.63 | 1 | 7 | . | .
CC(C)(C)c1[nH]nc2c1C(c1cccnc1)C(C#N)=C(N)O2 (centres undefined) | -0.24 | -4.1* | -0.32 | -1 | -10 | 569 | 163*
COc1ccc(C(c2nnnn2C2CCCC2)N2CCc3ccccc3C2)cc1OC (centres undefined) | -0.35 | 0.45 | -0.0015 | 0 | 32 | . | .
CCN=C1SC(CC(=O)Nc2sc(C)c(C)c2C(=O)OC)C(=O)N1CC (centres undefined) | -0.61 | 0.18 | 1.1 | 0 | 0 | . | .
Cc1sc2c(c1C)CN(Cc1ccco1)CN2C(=O)c1ccccc1 | 0.55 | -0.21 | . | -1 | -1 | . | .
COc1c(C)cc(Br)cc1C(=O)O | 0.48 | -13* | -0.28 | -1 | . | 710 | 203
O=C(NCCCn1ccnc1)C1c2ccccc2Oc2ccccc21 | 0.74 | -6* | -2.5* | -2 | -9 | 309* | 228
Cc1ccc(-c2nnc(SCC(=O)Nc3nc4c(s3)CCCC4)n2C)cc1 | 0.64 | -2.4* | . | 0 | 3 | 641 | 227
CC1CCCN(Cc2nc3c(c(=O)n(C)c(=O)n3C)n2Cc2c(F)cccc2Cl)C1 (centres undefined) | 0.58 | -1* | 0.24 | -1 | -6 | 653 | 200
O=C1N2CN(C(c3ccccc3)c3ccccc3)CN=C2SC1(CO)CO | 1.4 | -0.21 | -0.53 | -1 | -9 | . | .
CCCCc1nc2sc3c(c2c(=O)[nH]1)CCC3 | -0.08 | -0.11 | 0.95 | -1 | -4 | . | .
CCCc1[nH]nc2c1C(c1ccncc1)C(C#N)=C(N)O2 (centres undefined) | 0.096 | -3.7* | -0.78 | -1 | -28 | 590 | 227
Cc1cc(-c2ccccc2)c2nncn2n1 | 0.35 | -14* | 0.25 | -2 | -11 | 635 | 206
COC(=O)c1ccc2[nH]c(C)cc(=O)c2c1 | -0.037 | -6.5* | 0.32 | . | . | 210* | 186
COc1ccc(OC)c(C2C(C(N)=O)=C(C)Nc3nc(CCCO)nn32)c1 (centres undefined) | 0.07 | -0.34 | 0.2 | 0 | -5 | . | .
C=CCn1c(=O)c(C(=O)Nc2ccccc2C(=O)OCC)c(O)c2ccccc21 | -0.16 | -2.5* | -0.25 | 0 | -12 | 623 | 247
O=C1NCN(c2ccccc2)C12CCN(c1nnnn1-c1ccccc1)CC2 | 2.7 | -0.59 | . | . | . | . | .
COc1ccccc1S(=O)Cc1ccc(C(=O)NCCc2ccc(Cl)cc2)o1 (centres undefined) | 2.4 | -3.2* | -2.8 | 1 | 4 | 545 | 193
CCc1cccc(NC(=O)CS(=O)Cc2nc(-c3ccc(C)cc3)oc2C)c1 (centres undefined) | 1.5 | 0.43 | 1.5 | 0 | -1 | . | .
COc1ccc(Nc2nc(N3CCCC3)nc3ccccc23)c(OC)c1 | -0.69 | -8.1* | -3.1 | 0 | -82 | 342* | 188
Cc1ccccc1N1CCN(S(=O)(=O)c2ccc3oc(=O)ccc3c2)CC1 | 0.14 | -3.3* | -0.66 | -1 | . | 557 | 233
COc1ccc(Br)cc1C(=O)Nc1cccc(NC(=O)c2ccco2)c1 | 0.93 | -0.16 | -0.51 | -1 | -27 | . | .
CN(C)CCNc1c2c(c(C#N)c3nc4ccccc4n13)CCCC2 | 0.2 | -4.7* | 0.54 | 1 | -10 | 377* | 245
Cc1cc(C)nc(N2CCC(C(=O)O)CC2)n1 | -0.38 | 0.28 | -0.83 | 0 | 6 | . | .
CC1(C)CC(=O)C(C=Nc2ccc(O)cc2)=C(O)C1 | -0.053 | -2.2* | . | -2 | 51 | 644 | 249
Cc1ccc(-c2nnc3c4ccccc4c(C)nn23)cc1NC(=O)CN1CCOCC1 | . | . | 0.25 | -1 | -4 | . | .
